Source: PubChem BioAssay (several laboratories)
Rows were chosen to be rich in hits. Some 2.1% of all compounds tested hit in one or more screens of this group.
LMPTP block: blocks human LMPTP phosphatase; P24666; recombinant LMPTP-A, OMFP fluorogenic substrate, fluorescence intensity; inhibition, % at 20 µM; actives 0.22% (n = 360,000);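 active = compounds that cut the enzyme signal by at least half of the control window in the single-dose screen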;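 note: plate controls were DMSO wells with enzyme plus substrate for no effect and substrate without enzyme for full effect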
Target sequence (P24666 whole entry, looked up): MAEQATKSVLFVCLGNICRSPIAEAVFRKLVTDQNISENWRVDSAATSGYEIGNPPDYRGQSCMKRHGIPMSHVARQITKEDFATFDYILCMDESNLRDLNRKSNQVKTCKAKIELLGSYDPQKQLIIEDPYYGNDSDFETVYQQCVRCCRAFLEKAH
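Test system – LMPTP-A enzyme · Amount – LMPTP-A at 0.625 nM final in the reaction · Buffer or medium – Bis-Tris pH 6.0, DTT, detergent · Reagent – OMFP 400 µM · Doses – single 20 µM dose · Schedule – reaction 50 min, room temperature, dark · Detection – fluorescence intensity of OMFP turnover product · Evaluation – percent inhibition versus substrate-only and uninhibited controls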
SUMO1-SIM PPI: alters human SUMO1 binding to SIM partners. P63165. SUMO1 binding to a labelled peptide, TR-FRET, 1 h. inhibition, % at 20 µM. actives 0.33% (n = 360,000); in the data active = inhibition above about 37%
Target sequence (P63165 whole entry, looked up): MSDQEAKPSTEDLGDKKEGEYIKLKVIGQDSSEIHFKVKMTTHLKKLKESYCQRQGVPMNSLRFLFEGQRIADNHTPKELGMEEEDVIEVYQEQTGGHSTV
Scp-1 inhibitor: blocks human Scp-1 phosphatase activity; Recombinant Scp1, phosphopeptide, malachite green phosphate absorbance; inhibition, % at 20 µM; actives 0.88% (n = 340,000);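 active = inhibition above about 50% at 20 µM, limit read from the data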;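 note: plate controls were DMSO wells with enzyme for no effect and wells lacking enzyme for full effect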
Target sequence (Q9GZU7 76-261 limits assumed): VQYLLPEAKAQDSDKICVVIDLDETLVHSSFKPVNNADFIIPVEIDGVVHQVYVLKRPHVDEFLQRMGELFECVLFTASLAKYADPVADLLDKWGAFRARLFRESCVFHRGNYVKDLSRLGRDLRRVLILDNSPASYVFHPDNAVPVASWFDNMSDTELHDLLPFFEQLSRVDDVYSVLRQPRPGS
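System: SCP-1 catalytic domain; Reagent: Phospho 17-mer peptide substrate; Doses: one concentration, 20 µM, with 1.0% DMSO; Incubation: 45 min room-temperature reaction, 5 min colour, 30 min stabiliser; Signal: Phosphate-binding colour reagent, absorbance read at 630 nm.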
STEP inh: blocks human striatal-enriched tyrosine phosphatase | P54829 | actives 0.25% (n = 360,000) | inhibition, % at 20 µM | recombinant STEP, OMFP fluorogenic substrate, fluorescence;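 active = inhibition at 20 µM, scaled per plate between control wells, above about 37%, limit read from the data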;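 note: 0% = DMSO with enzyme and substrate and 100% = substrate only without enzyme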
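Test system: STEP tyrosine phosphatase / Reagent: OMFP at 25 µM / Doses: 20 µM, 1% DMSO / Read-out: percent inhibition scaled to no-enzyme and uninhibited-enzyme controls, plate-pattern corrected / Detection: FITC-channel fluorescence of OMFP product / Medium: Bis-Tris buffer pH 6.0, 2.5 mM DTT, 0.005% Tween 20 / Schedule: 20 min at room temperature, dark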
GRK2 inh: human GRK2 inhibition via aptamer displacement | bead flow cytometry, FAM-aptamer displacement from GRK2 | inhibition of aptamer binding, % at 10 µM | P25098 | AID 488847 | actives 0.59% (n = 330,000);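 active = inhibition of aptamer binding above 40%, roughly 3 SD of noise, on plates passing a quality check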;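 note: median bead fluorescence of bound FAM aptamer so fluorescent compounds give negative values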
DNMT1 block: blocks human DNA methyltransferase DNMT1; P26358; DNMT1 molecular beacon, Hinp1I cleavage, fluorescence; inhibition (reported as % activation of signal), % at 10 µM; actives 0.83% (n = 360,000); in the data active = inhibition above about 50%
Scp-1 conf: confirmation of human Scp-1 phosphatase inhibitors; actives 61% (n = 2,500); shares compounds with Scp-1 inhibitor; AID 540281; recombinant SCP-1 catalytic domain, phosphate release, malachite green absorbance; inhibition, % at 20 µM;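 note: plate controls were DMSO with enzyme for no effect and buffer wells lacking enzyme for full effect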
MG interference: interferes with malachite green readout, flagging false Scp-1 hits; apparent inhibition (interference), % at 20 µM; shares compounds with Scp-1 inhibitor; AID 540313; Colorimetric interference counterscreen, malachite green absorbance 630 nm; 2,500 tested, under 10 active;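 note: compounds added after enzyme reaction finished so only phosphate colour detection is probed; plate controls were DMSO wells with completed Scp-1 reaction for no effect and substrate wells lacking enzyme for full effect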
Scp-1 Tm shift: Scp-1 (human) binding by thermal shift. actives 25% (n = 1,500). AID 540329. shares compounds with Scp-1 inhibitor. thermal shift relative to vanadate control, % at 40 µM. Recombinant SCP1, Sypro Orange thermal shift Tm;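 active = substances whose mean melting-temperature shift, as a percentage of the reference inhibitor's shift, reaches about 5.3%, limit read from the data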;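 note: 0% = Tm of DMSO wells and 100% = Tm with sodium orthovanadate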
Numbers without * were called inactive.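 Rule for the calls, unless noted: active = inhibition of at least 30% at 20 µM; inactive = the rest.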

What do the screens show for `C1=CC2=NC34CCCCC3CC3=C(CCCC3)N4C2=CC1=NC1CCCCC1` (stereo not drawn)?
LMPTP block: 9.8; SUMO1-SIM PPI: -12.0; Scp-1 inhibitor: 68.0*; STEP inh: 3.1; GRK2 inh: 6.0; DNMT1 block: -4.2; Scp-1 conf: -6.2; MG interference: -4.6

What do the screens show for `N#Cc1ccccc1OCCN1C(=O)c2ccccc2C1=O`?
LMPTP block: -0.7; SUMO1-SIM PPI: -11.8; Scp-1 inhibitor: -4.8; STEP inh: 0.4; GRK2 inh: 0.0; DNMT1 block: 2.0

Results for C=CCNC(=O)COC(=O)c1c2c(nc3ccccc13)CCC2 ?
LMPTP block: 2.7; SUMO1-SIM PPI: -3.1; Scp-1 inhibitor: 66.4*; STEP inh: 1.5; GRK2 inh: 4.0; DNMT1 block: 24.2; Scp-1 conf: 65.4*; MG interference: -11.2; Scp-1 Tm shift: 9.5*

How did COc1ccccc1-n1c(SCC(=O)N2CCCCC2)nc2cccnc21 do in these assays?
LMPTP block: -1.3; SUMO1-SIM PPI: -3.9; Scp-1 inhibitor: 95.4*; STEP inh: -3.2; GRK2 inh: 1.0; DNMT1 block: 1.4; Scp-1 conf: -21.2; MG interference: -14.8

What do the screens show for `Cc1nn(CC(=O)Nc2ccccc2)c(=O)c2ccccc12`?
LMPTP block: -1.4; SUMO1-SIM PPI: -1.1; Scp-1 inhibitor: 69.9*; STEP inh: -11.9; GRK2 inh: 3.0; DNMT1 block: 3.3; Scp-1 conf: -3.5; MG interference: -5.2

What do the screens show for `O=C(Nc1c(C(=O)N2CCOCC2)cnn1-c1ccccc1)c1ccc(F)cc1`?
LMPTP block: -0.9; SUMO1-SIM PPI: 5.2; Scp-1 inhibitor: 3.8; STEP inh: -1.2; GRK2 inh: 3.0; DNMT1 block: 1.2

How did O=C(NCCc1ccccc1)C1CC(=O)N(c2ccc3c(c2)OCCO3)C1 (stereo not drawn) do in these assays?
LMPTP block: -0.9; SUMO1-SIM PPI: 3.1; Scp-1 inhibitor: -1.2; STEP inh: 1.3; GRK2 inh: 4.0; DNMT1 block: -0.1; Scp-1 conf: -16.6; MG interference: -11.8

How did CCOC(=O)C1(C)C(C(=O)OC)=C(c2ccc(OC)cc2)c2ccccc2N1C(=O)OC (stereo not drawn) do in these assays?
LMPTP block: 0.4; SUMO1-SIM PPI: -2.4; Scp-1 inhibitor: 95.6*; STEP inh: -3.0; GRK2 inh: 0.0; DNMT1 block: 3.1; Scp-1 conf: 56.5*; MG interference: -10.9; Scp-1 Tm shift: -8.8

How did Cc1nc2c(OCc3cc(Cl)cc(Cl)c3)cccn2c1N(C)C(=O)CCC1CCCC1 do in these assays?
LMPTP block: 17.2; SUMO1-SIM PPI: 4.7; STEP inh: 5.3; DNMT1 block: -8.0

What do the screens show for `Cn1ncc([N+](=O)[O-])c1C(=O)Nc1ccccc1C#N`?
LMPTP block: -2.2; SUMO1-SIM PPI: -7.5; STEP inh: 2.0; DNMT1 block: 0.6

Results for Cc1nnc(SCC(=O)Nc2sccc2C#N)s1 ?
LMPTP block: 34.9; SUMO1-SIM PPI: 16.1; Scp-1 inhibitor: 60.5*; STEP inh: 3.2; GRK2 inh: 2.0; DNMT1 block: 26.7; Scp-1 conf: 40.3*; MG interference: -11.5; Scp-1 Tm shift: 2.4

What do the screens show for `COc1ccc(-c2cn(Cc3ccc(C(=O)c4ccccc4)cc3)nn2)cc1`?
Scp-1 inhibitor: -3.6; GRK2 inh: 1.0

Results for CCOC(=O)N1CCN(c2ccc(S(=O)(=O)N3CCOCC3)cn2)CC1 ?
LMPTP block: -0.8; SUMO1-SIM PPI: -2.1; Scp-1 inhibitor: 79.8*; STEP inh: 3.7; GRK2 inh: 0.0; DNMT1 block: 0.8; Scp-1 conf: -12.2; MG interference: -15.8

Results for CC(C[N+](C)(C)C)OC(=O)C1(c2ccccc2)CCCC1 (stereo not drawn) ?
LMPTP block: -1.5; SUMO1-SIM PPI: 3.2; Scp-1 inhibitor: 63.0*; STEP inh: -3.1; GRK2 inh: 0.0; DNMT1 block: 0.5; Scp-1 conf: -20.0; MG interference: -15.6

What do the screens show for `CCOc1ccccc1NC(=O)N1CCC(NC(=O)c2cccc(C)c2)CC1`?
LMPTP block: 31.8; SUMO1-SIM PPI: 1.5; Scp-1 inhibitor: 99.3*; STEP inh: 7.3; GRK2 inh: 3.0; DNMT1 block: 40.2; Scp-1 conf: 67.2*; MG interference: -15.9; Scp-1 Tm shift: -14.8

How did CCC1(c2ccccc2)NC(=O)N(CC(=O)NNC(=O)COc2ccc(Cl)cc2C)C1=O (stereo not drawn) do in these assays?
LMPTP block: -0.2; SUMO1-SIM PPI: 1.8; Scp-1 inhibitor: -11.2; STEP inh: 1.9; GRK2 inh: 0.0; DNMT1 block: -2.4; Scp-1 conf: -9.0; MG interference: -8.2

Results for CCN1C(=NCC2CC2)N[C@@H](c2cccc(C(F)(F)F)c2)C(C(=O)OC)=C1C ?
LMPTP block: -0.2; SUMO1-SIM PPI: -7.2; Scp-1 inhibitor: 50.1*; STEP inh: -0.2; GRK2 inh: 0.0; DNMT1 block: 3.5; Scp-1 conf: -14.4; MG interference: -13.4

How did Cc1ccc(S(=O)(=O)NCC(=O)N(CC(=O)NCC2CCCO2)Cc2ccccc2Cl)cc1 (stereo not drawn) do in these assays?
LMPTP block: -2.9; SUMO1-SIM PPI: -0.7; Scp-1 inhibitor: -7.1; STEP inh: -1.8; GRK2 inh: 1.0; DNMT1 block: 1.1

How did Cc1c(CC(=O)NCCCC(=O)O)c(=O)oc2cc3oc4c(c3cc12)CCCC4 do in these assays?
LMPTP block: 0.5; SUMO1-SIM PPI: 1.0; Scp-1 inhibitor: -12.3; STEP inh: 1.3; GRK2 inh: 0.0; DNMT1 block: -2.2

How did Cc1ccc(C(=O)O)cc1NC(=S)NC(=O)c1ccc(COc2ccccc2)cc1 do in these assays?
LMPTP block: 2.4; SUMO1-SIM PPI: -2.9; Scp-1 inhibitor: 50.3*; STEP inh: 9.2; GRK2 inh: 0.0; DNMT1 block: 2.7; Scp-1 conf: 36.8*; MG interference: -26.2; Scp-1 Tm shift: -8.1

Results for Cc1ccc(/C=C(\C#N)C(=O)Nc2cccc(C)n2)cc1 ?
LMPTP block: 1.3; SUMO1-SIM PPI: -18.9; Scp-1 inhibitor: -7.1; STEP inh: -0.8; GRK2 inh: 1.0; DNMT1 block: 0.1
